Screening data: PubChem, Johns Hopkins Ion Channel Center
KCNK9 inh: inhibitors of human KCNK9 two-pore domain potassium channel. HEK293 KCNK9, FluxOR thallium flux fluorescence; stronger effect = lower value. B-score at 10 µM. actives 1.2% (n = 310,000). AID 488922;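 active = ratio B-score over 3 SD below the library mean, with starting fluorescence within 5 SD of its mean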;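 also: negative B-score means less thallium flux so channel inhibition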
KCNQ1 inh: human KCNQ1 channel inhibition; actives 1.3% (n = 310,000); P51787; CHO-K1 KCNQ1, FluxOR thallium flux fluorescence; stronger effect = higher value; B-score at 10 µM;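 active = compounds whose thallium flux B-score, printed positive for inhibition, exceeds three library SD while starting fluorescence stays within three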;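 also: channel opened by potassium depolarization with thallium stimulus after 20 min compound exposure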
KCNQ1 act: potentiators or activators of human KCNQ1 potassium channel. P51787. CHO-K1 KCNQ1, thallium flux FluxOR fluorescence; stronger effect = higher value. B-score at 10 µM. actives 0.35% (n = 310,000);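 active = fluorescence ratio B-score, a plate-corrected score, at least three library SD, with initial intensity B-score within 5 SD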
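assay system = KCNQ1-transfected CHO-K1 cells | medium = assay buffer with matched DMSO | probe or stimulus = depolarizing K+/Tl+ stimulus, K2SO4 and Tl2SO4 each 12.5 mM in 5x stock | dosing = single dose | incubation = dye 90 min, compound 20 min, room temperature | detection = kinetic FluxOR fluorescence, 10 s baseline plus 110 s post-stimulus | evaluation = ratio B score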
KCNK3 inh: human KCNK3 channel inhibition, primary screen | AID 602410 | B-score at 10 µM | O14649 | CHO-KCNK3 thallium flux, FluxOR fluorescence; stronger effect = lower value | actives 0.84% (n = 340,000);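 active = B-score under library mean minus 4 SD, starting fluorescence ratio at most library mean plus 5 SD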;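 also: more negative B-score means stronger inhibition of thallium flux through KCNK3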
Target sequence (O14649 whole entry, looked up): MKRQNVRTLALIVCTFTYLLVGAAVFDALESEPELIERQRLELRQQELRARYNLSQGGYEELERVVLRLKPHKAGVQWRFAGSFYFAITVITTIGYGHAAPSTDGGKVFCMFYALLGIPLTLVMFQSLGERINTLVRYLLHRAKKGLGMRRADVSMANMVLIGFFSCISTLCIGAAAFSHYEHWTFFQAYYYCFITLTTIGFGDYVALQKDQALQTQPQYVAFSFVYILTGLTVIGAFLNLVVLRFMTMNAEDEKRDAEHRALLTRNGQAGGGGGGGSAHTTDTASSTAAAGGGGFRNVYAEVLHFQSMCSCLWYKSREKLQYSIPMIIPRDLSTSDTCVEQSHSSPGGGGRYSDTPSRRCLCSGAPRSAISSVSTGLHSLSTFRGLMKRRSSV
hERG protect: hERG (human) protection from proarrhythmic block; CHO-hERG, FluxOR thallium flux, dofetilide IC70 present; activation (rescue from dofetilide block), less the hit threshold, % at 10 µM; actives 0.51% (n = 310,000); AID 1511;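 active = activation above the mean of controls blocked by dofetilide plus 5 SD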;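 also: thallium influx through hERG after potassium depolarization seen as dye fluorescence rise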
Kir21 block: inhibitors of mouse Kir2.1 inward-rectifier potassium channel; P35561; HEK293-Kir2.1, FluxOR thallium flux fluorescence; stronger effect = lower value; B-score at 10 µM; actives 0.85% (n = 310,000);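 active = fluorescence ratio B-score at or below minus 3 SD of library scores, with starting-brightness B-score within 2 SD, cut at about -4.2 in these data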;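 also: channel flux triggered by added potassium and thallium sulfate stimulus; B-score of peak minus minimum fluorescence over baseline after thallium stimulus; more negative B-score means stronger Kir2.1 block with less thallium influx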
KCNK9 inh conf: human KCNK9 inhibitor confirmation; shares compounds with KCNK9 inh; HEK293 KCNK9 cells, FluxOR thallium flux fluorescence; inhibition, % at 10 µM; actives 43% (n = 4,900);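 active = thallium signal inhibited by more than 5 SD of the compound-free buffer control wells, on both duplicate plates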;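 also: 0% = assay buffer control wells without compound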
Kir21 sel: mouse Kir2.1 off-target activity of KCNK9 modulators | actives 4% (n = 4,900) | Kir2.1 cells, FluxOR thallium flux fluorescence | AID 492993 | inhibition, % at 10 µM | shares compounds with KCNK9 inh;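 active = thallium signal drop more than 5 SD beyond the mean of the no-compound control wells, seen in both duplicate plates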;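 also: signal is fluorescence rise after thallium addition divided by baseline fluorescence; plate controls were assay buffer only for no effect and full block by chlorpromazine control for full effect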
HEK293 Tl ctr: second counter-screen for KCNK9 modulators: effect in non-induced cells. shares compounds with KCNK9 inh. non-induced KCNK9-HEK293, FluxOR thallium flux. inhibition, % at 10 µM. actives 40% (n = 4,900);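 active = thallium signal drop beyond 5 SD of the untreated control mean, on both duplicate plates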;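 also: plate controls were buffer only IC0 wells for no effect and SID17386958 at its maximal inhibitory level for full effect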
* hit, by the source's call. Only some compounds are listed: those with a hit (about 3.7% of all), similar ones and a draw of the others.

C/C(=N\Nc1ccc(Cl)c(C(=O)O)c1)c1ccccn1 was read as KCNK9 inh inactive, KCNQ1 inh inactive, KCNQ1 act inactive, KCNK3 inh inactive, hERG protect -10 and Kir21 block -0.01.
For O=C(NCc1cccc(Cl)c1)c1ccc(CS(=O)Cc2ccccc2Cl)o1 (stereo unspecified) the results were KCNK9 inh inactive, KCNQ1 inh inactive, KCNQ1 act inactive, KCNK3 inh inactive, hERG protect -4 and Kir21 block -0.34.
CCCC[C@H]1COCCS(=O)(=O)N1Cc1ccc(Br)cc1 was read as KCNK9 inh -8.3*, KCNQ1 inh inactive, KCNQ1 act inactive, KCNK3 inh inactive, hERG protect -6, Kir21 block -3.1, KCNK9 inh conf 37%*, Kir21 sel inactive and HEK293 Tl ctr 42%*.
For CCc1ccc(/C=C2/C(=O)N(c3ccccc3)C(=S)N2CC(=O)OC)s1 the results were KCNK9 inh inactive, KCNQ1 inh inactive, KCNQ1 act inactive, KCNK3 inh inactive, hERG protect -4 and Kir21 block -0.45.
`CCn1c(=N)n(CC(O)c2ccccc2)c2ccccc21` (stereo unspecified) gave KCNK9 inh inactive, KCNQ1 inh inactive, KCNQ1 act inactive, KCNK3 inh inactive, hERG protect -4 and Kir21 block 0.45.
`NNC(=O)c1cc(-c2ccc(N)cc2)nc2ccc(Br)cc12` gave KCNK9 inh inactive, KCNQ1 inh inactive, KCNQ1 act inactive, KCNK3 inh inactive, hERG protect -6 and Kir21 block -0.19.
For CCCn1cc(CN2CCCC(C(=O)c3cccc(OC(C)C)c3)C2)c(C)n1 (stereo unspecified) the results were KCNK9 inh inactive, KCNQ1 inh inactive, KCNQ1 act inactive, KCNK3 inh inactive, hERG protect -8, Kir21 block 0.01, KCNK9 inh conf inactive, Kir21 sel inactive and HEK293 Tl ctr inactive.
Screening COc1cccc(N2CCN(C(=O)c3oc4ccccc4c3NC(=O)CCc3cc(OC)no3)CC2)c1 returned KCNK9 inh inactive, KCNQ1 inh inactive, KCNQ1 act inactive, KCNK3 inh inactive, hERG protect -5 and Kir21 block 0.61.
Screening O=C(COC(=O)c1cc2ccccc2cc1O)NC(=O)NCc1ccco1 returned KCNK9 inh inactive, KCNQ1 inh inactive, KCNQ1 act inactive, KCNK3 inh inactive, hERG protect -16 and Kir21 block -1.2.
For O=S(=O)(c1ccc(F)cc1)N1CCN=C1SCc1cccnc1 the results were KCNK9 inh inactive, KCNQ1 inh inactive, KCNQ1 act inactive, KCNK3 inh inactive, hERG protect -9 and Kir21 block -3.6.
COc1ccc(S(=O)(=O)N(C)c2ccc(C(=O)NCc3ccccn3)cc2)cc1OC was read as KCNK9 inh inactive, KCNQ1 inh inactive, KCNQ1 act inactive, KCNK3 inh inactive, hERG protect -9 and Kir21 block -0.47.
CCc1ccccc1NC(=O)c1ccc(-n2c(C)ccc2C)cc1 was read as KCNK9 inh -8.5*, KCNQ1 inh inactive, KCNQ1 act inactive, KCNK3 inh inactive, hERG protect -6, Kir21 block 0.9, KCNK9 inh conf 32%*, Kir21 sel inactive and HEK293 Tl ctr inactive.
Screening CO/C(N)=C(\C#N)N=Cc1ccccc1Cl returned KCNK9 inh inactive, KCNQ1 inh inactive, KCNQ1 act inactive, KCNK3 inh inactive, hERG protect -11 and Kir21 block 4.2.
Cc1nn(-c2ccccc2)c(N2CCCC2)c1/C=N/NC(=S)Nc1cc(C(F)(F)F)ccc1Cl was read as KCNK9 inh inactive, KCNQ1 inh inactive, KCNQ1 act inactive, KCNK3 inh inactive, hERG protect -11 and Kir21 block 1.6.
`COC(=O)c1ccccc1NC(=O)c1ccc(F)cc1` gave KCNK9 inh inactive, KCNQ1 inh inactive, KCNQ1 act inactive, KCNK3 inh inactive, hERG protect -5 and Kir21 block -0.13.
Screening Cc1ccc(/C=C/C(=O)N2CCC(Cc3ccccc3)CC2)cc1 returned KCNK9 inh inactive, KCNQ1 inh inactive, KCNQ1 act inactive, KCNK3 inh inactive, hERG protect -14, Kir21 block -1.6, KCNK9 inh conf inactive, Kir21 sel inactive and HEK293 Tl ctr 26%*.
CCOc1cc(C(=O)NC(C)CCc2ccccc2)cc(OCC)c1OCC (stereo unspecified) was read as KCNK9 inh inactive, KCNQ1 inh inactive, KCNQ1 act inactive, KCNK3 inh inactive, hERG protect -4, Kir21 block -1.2, KCNK9 inh conf inactive, Kir21 sel inactive and HEK293 Tl ctr inactive.
`O=C(CSc1nc(Nc2ccccc2)nc(N2CCOCC2)n1)Nc1ccc([N+](=O)[O-])cc1` gave KCNK9 inh inactive, KCNQ1 inh inactive, KCNQ1 act inactive, KCNK3 inh inactive, hERG protect -12 and Kir21 block -0.18.
Screening CCc1nnc(NC(=O)CSc2nnc(-c3ccccc3OC)n2-c2ccccc2)s1 returned KCNK9 inh -17*, KCNQ1 inh inactive, KCNQ1 act inactive, KCNK3 inh inactive, hERG protect -16, Kir21 block 2, KCNK9 inh conf 68%*, Kir21 sel inactive and HEK293 Tl ctr 32%*.
Screening O=C(O)c1cc([N+](=O)[O-])ccc1C(=O)Nc1ccccc1 returned KCNK9 inh inactive, KCNQ1 inh inactive, KCNQ1 act inactive, KCNK3 inh inactive, hERG protect -7 and Kir21 block -0.56.
Screening Cc1noc(C)c1CSc1nc2sc(C)c(C)c2c(=O)n1-c1ccccc1 returned KCNK9 inh inactive, KCNQ1 inh inactive, KCNQ1 act inactive, KCNK3 inh inactive, hERG protect -6 and Kir21 block 0.59.
